Experiment [1] has as its system MCF7S. Briefly: Concentration required for 50% reduction of cellular net growth of MCF-7 human breast cancer cells. In kind it is functional. In short, it runs like this: (§1)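 MCF7 breast cancer cells were grown in 96-well format following a modified NCI protocol. Compounds in DMSO were tested in duplicate at five 10-fold dilutions, and controls received equivalent DMSO. After 48 h exposure, cells were fixed with ice-cold 50% (w/v) TCA for 60 min at 4 °C, then stained by SRB and read at OD 490 nm. Percent growth came from start versus end OD, corrected for medium background. GI50 and TGI were taken from curves as the mean of 2–4 experiments ± SD.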

Experiment [2] concerns HL-60. Briefly: Concentration required for 50% reduction of cellular net growth of HL60 human leukemia cells. Type of experiment: functional. The method in brief: (§2)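 HL60 leukemia cells were grown in 96-well format following a modified NCI protocol. Compounds in DMSO were tested in duplicate at five 10-fold dilutions, and controls received equivalent DMSO. After 48 h exposure, cells were fixed with ice-cold 80% (w/v) TCA for 60 min at 4 °C, then stained by SRB and read at OD 490 nm. Percent growth came from start versus end OD, corrected for medium-only background. GI50 and TGI were read from dose–response curves as the mean of 2–4 experiments ± SD.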

The subject of experiment [3] is HL-60. Briefly: Concentration required for 50% reduction of cellular net growth of HL60 human leukemia cells; na=no activity. Type of experiment: functional, cell-based. In short, it runs like this: as §2
Experiment [4] deals with MCF7S. Briefly: Concentration required for Total growth inhibition of MCF-7 human breast cancer cells. Type of experiment: functional. The method in brief: as §1
Experiment [5] deals with HL-60. Briefly: Concentration required for Total growth inhibition of HL60 human leukemia cells. In kind it is functional. In short, it runs like this:
as §2

Experiment [6] has as its system MCF7S. Briefly: Lethal concentration required for net loss in 50% of MCF-7 human breast cancer cells. In kind it is functional. To be noted: read-out: LC50 (the source's name). In short, it runs like this:
(§3)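 Modified NCI protocol with SRB read-out after 48 h drug exposure. Compounds were diluted from a DMSO stock at 400× the top final concentration, at five 10-fold dilutions in duplicate, with DMSO-matched controls. Cells were fixed with ice-cold TCA (80% w/v for HL60, 50% w/v for MCF7) for 60 min at 4 °C. OD was read at 490 nm and corrected for medium-only background. Percent growth came from OD at the start versus the end of exposure. LC50 is the concentration giving net loss of 50% of cells, from dose-response curves; values are means of 2–4 experiments.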

The subject of experiment [7] is MCF7S. Briefly: Concentration required for 50% reduction of cellular net growth of MCF-7 human breast cancer cells;na=no activity. In kind it is functional, cell-based. In short, it runs like this:
as §1

Experiment [8] has as its system HL-60. Briefly: Lethal concentration required for net loss in 50% of HL60 human leukemia cells. In kind it is functional. To be noted: read-out: LC50 (the source's name). The method in brief:
as §3

Experiment [9] has as its system MCF7S. Briefly: Concentration required for 50% reduction of cellular net growth of MCF-7 human breast cancer cells; na=no activity. In kind it is functional, cell-based. The method in brief:
as §1

Consider 15 compounds from ChEMBL document CHEMBL1142748, “The tert-butyl dimethyl silyl group as an enhancer of drug cytotoxicity against human tumor cells” (Bioorg Med Chem Lett, 2005).

Calls of active or inactive are those of the source. The calls are words filed in the database; no cut-off is given here.

Usually GI50 stands for the concentration at which growth is held to half of that of the control. In the case of `CC(C)(C)[Si](C)(C)O[C@H]1CCCO[C@@H]1CCO`, the 50% growth inhibitory concentration (GI50) was 55 µM in the experiment with MCF7S [1] and 46 µM in the experiment on HL-60 [2].

Consider `CC(C)(C)[Si](C)(C)O[C@H]1CCCO[C@@H]1CC#N`, for which the GI50 entry in the experiment on HL-60 [3] was “inactive”.

In general, TGI refers to the concentration at which net growth stops. Take `COC(=O)/C=C\[C@H]1OCCC[C@@H]1O[Si](C)(C)C(C)(C)C`: the concentration for 50% growth inhibition (GI50) with MCF7S [1] came to 32 µM. Further, in the experiment with MCF7S [4], the TGI came out at 82 µM. Moreover, in the experiment on HL-60 [3], the GI50 result is “inactive”.

For `CC(C)(C)[Si](C)(C)O[C@H]1CCCO[C@@H]1C/C=C/CO`, the GI50 is 25 µM in the experiment with MCF7S [1] and 27 µM with HL-60 [2]. In the experiment with MCF7S [4], this compound registered a TGI of 83 µM.

Turning to `COC(=O)/C=C/[C@H]1OCCC[C@@H]1O[Si](C)(C)C(C)(C)C`, the total growth inhibition concentration (TGI) in the experiment with HL-60 [5] came to 69 µM; in the experiment on MCF7S [4], 80 µM. For the same compound, in the experiment on MCF7S [6], the CC50 was 94 µM. Moreover, the concentration for 50% growth inhibition (GI50) in the experiment on MCF7S [1] stood at 24 µM; in the experiment on HL-60 [2], 22 µM.

Consider `COC(=O)/C=C/C[C@H]1OCCC[C@@H]1O`, for which the GI50 entry in the experiment on MCF7S [7] and in the experiment with HL-60 [3] was “inactive” in each case.

As to `CC(C)(C)[Si](C)(C)O[C@H]1CCCO[C@@H]1/C=C\CO`, the TGI in the experiment on HL-60 [5] came out at 64 µM; in the experiment on MCF7S [4] it was 23 µM. Further, the CC50 stood at 63 µM with MCF7S [6] and 88 µM with HL-60 [8]. Besides, the results for the GI50 in the experiment with MCF7S [1] and with HL-60 [2] were 6.4 µM and 26 µM, respectively.

In the experiment on MCF7S [1], `CC(C)(C)[Si](C)(C)OC/C=C/[C@H]1OCCC[C@@H]1O` returned a GI50 of 86 µM. The GI50 entry in the experiment with HL-60 [3] is “inactive”.

On to `CC(C)(C)[Si](C)(C)O[C@H]1CCCO[C@@H]1CC=O`, for which the values for the GI50 in the experiment on MCF7S [1] and with HL-60 [2] were 21 µM and 40 µM, respectively. The compound further had a TGI in the experiment on MCF7S [4] of 82 µM.

As to `COC(=O)/C=C/C[C@H]1OCCC[C@@H]1O[Si](C)(C)C(C)(C)C`, the figures for the concentration for total growth inhibition (TGI) in the experiment with HL-60 [5] and in the experiment on MCF7S [4] were 77 µM and 48 µM, respectively. The concentration for 50% growth inhibition (GI50) in the experiment on MCF7S [1] was 18 µM; with HL-60 [2], 22 µM.

Consider `C=CCO[C@H]1CCCO[C@@H]1CC=O`, for which, in the experiment with HL-60 [3], the GI50 entry is “inactive”.

For the compound `CC(C)(C)[Si](C)(C)O[C@H]1CCCO[C@@H]1/C=C/CO`, the GI50 with MCF7S [1] worked out at 61 µM; with HL-60 [2], 31 µM.

With `COC(=O)/C=C/C[C@H]1OCCC[C@@H]1OC(=O)c1ccccc1`, the GI50 entry in the experiment on MCF7S [1] and in the experiment with HL-60 [3] was “inactive” each time.

Turning to `COC(=O)/C=C/C[C@H]1OCCC[C@@H]1OC(C)=O`, the GI50 entry in the experiment with MCF7S [9] and with HL-60 [3] was “inactive” in each case.

Consider `OC/C=C/[C@H]1OCCC[C@@H]1O`, for which the GI50 result in the experiment with MCF7S [7] and with HL-60 [3] was “inactive” in each case.
